The values below come from PMC2610486 (Bioorganic & medicinal chemistry, 2008).

One series concerns the target CYP3A4 (Homo sapiens, UniProt P08684). The series can be described thus: Testosterone-6-hydroxylase activity in HepG2/C3A cell culture. The note with it: HepG2/C3A cultures; 50 µM testosterone, 48 hr. The format is cell-based. A digest of the protocol:
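Confluent HepG2 cultures were pre-incubated 4 h with test compound or ethanol control, then 50 µM testosterone was added. After 48 h incubation, medium was extracted with ethyl acetate and 6-hydroxytestosterone, as its trimethylsilyl ether, was quantified by GC-MS. Results are percent inhibition, given as means and standard deviation.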

Another series deals with tocopherol ω-hydroxylase. The series can be described thus: Tissue enrichment in δ-tocopherol in mice fed δ-tocopherol with or without 1. Format: in vivo, mouse. A digest of the protocol:
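Two groups of three male FVB/N mice were fed 10 days on ground chow with δ-tocopherol (6000 mg/kg diet), with or without test compound (500 mg/kg diet). Compound in ethanol and δ-tocopherol were premixed in diglyceride oil, then added to chow. Mice were fasted 5 h and euthanised. Plasma, liver and bile tocopherols were measured by GC-MS with d9-α-tocopherol internal standard. Results are δ-/α-tocopherol ratios, given as means and SD.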

The test system of the next series is HepG2 cells. The format is cell-based, human. The note with it: HepG2 cultures.
Series [1] has as its target T1, Cyp4F2 (tocopherol-ω-hydroxylase) (Homo sapiens, UniProt P78329).
T1 sequence (P78329 5-520): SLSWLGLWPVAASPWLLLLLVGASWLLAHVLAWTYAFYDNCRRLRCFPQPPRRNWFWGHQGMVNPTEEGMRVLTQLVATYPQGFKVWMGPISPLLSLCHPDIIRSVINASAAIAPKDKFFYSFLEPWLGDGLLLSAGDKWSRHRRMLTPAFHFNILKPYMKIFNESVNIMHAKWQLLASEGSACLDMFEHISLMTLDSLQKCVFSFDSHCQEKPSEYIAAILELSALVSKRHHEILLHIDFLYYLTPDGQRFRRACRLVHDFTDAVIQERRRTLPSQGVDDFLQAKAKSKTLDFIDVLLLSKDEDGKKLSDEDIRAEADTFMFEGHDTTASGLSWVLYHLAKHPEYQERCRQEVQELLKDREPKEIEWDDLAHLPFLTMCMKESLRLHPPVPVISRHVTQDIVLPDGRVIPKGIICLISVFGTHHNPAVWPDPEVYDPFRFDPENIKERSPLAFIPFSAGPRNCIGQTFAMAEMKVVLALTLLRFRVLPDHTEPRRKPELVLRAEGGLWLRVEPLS
The series can be described thus: Inhibition of γ-tocopherol metabolism. The format is cell-based. The note with it: HepG2 cells; at concentrations as low as 250 nM.

The mark [2] stands for this setting: male FVB/N mice, 500 mg 1 per kg diet with δ-tocopherol 6000 mg per kg diet, 10 days, P<0.05.

CYP3A4, sequence (P08684 whole entry): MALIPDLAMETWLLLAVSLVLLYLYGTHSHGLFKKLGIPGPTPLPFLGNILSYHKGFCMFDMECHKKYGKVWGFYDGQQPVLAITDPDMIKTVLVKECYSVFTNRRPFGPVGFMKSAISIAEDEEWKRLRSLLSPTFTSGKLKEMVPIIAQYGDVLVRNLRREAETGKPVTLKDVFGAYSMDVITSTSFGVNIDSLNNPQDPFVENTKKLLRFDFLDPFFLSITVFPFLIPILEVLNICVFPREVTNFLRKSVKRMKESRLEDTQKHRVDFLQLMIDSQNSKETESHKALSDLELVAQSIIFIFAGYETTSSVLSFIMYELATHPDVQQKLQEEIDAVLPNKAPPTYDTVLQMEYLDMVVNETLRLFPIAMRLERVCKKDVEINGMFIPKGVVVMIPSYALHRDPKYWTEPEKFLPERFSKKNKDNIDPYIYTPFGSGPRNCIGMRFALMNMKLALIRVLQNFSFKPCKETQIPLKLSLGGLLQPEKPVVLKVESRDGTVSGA

Regarding `Cc1c(C)c2c(c(C)c1O)CC[C@@](C)(CCCCCCCCCn1ccnn1)O2` [Compound 3, (R)-2-(9-(1H-1,2,3-triazol-1-yl)nonyl)-2,5,7,8-tetramethylchroman-6-ol], the “Effect on testosterone-6-hydroxylase (CYP3A4) activity (qualitative)” value (from here on “Effect on testosterone-6-hydroxylase”) on CYP3A4 is listed as “inhibited”.

As for `Cc1c(C)c2c(c(C)c1O)CC[C@@](C)(CCCCCCCCCn1cncn1)O2` [Compound 2, (R)-2-(9-(1H-1,2,4-triazol-1-yl)nonyl)-2,5,7,8-tetramethylchroman-6-ol], the “Effect on testosterone-6-hydroxylase” value at CYP3A4 was “inhibited”.

With `Cc1c(C)c2c(c(C)c1O)CC[C@@](C)(CCCCCCCCCn1ccnc1)O2` [Compound 1, (R)-2-(9-(1H-imidazol-1-yl)nonyl)-2,5,7,8-tetramethylchroman-6-ol], the “Level of δ-tocopherol in mice” value in the series on tocopherol ω-hydroxylase (1 at 500 mg per kg of diet that also contained δ-tocopherol) is “raised”. In the series on tocopherol ω-hydroxylase (setting [2]), the “Change in δ-tocopherol / α-tocopherol ratio in bile” value is “tripled” and the “Change in δ-tocopherol / α-tocopherol ratio in liver” value was “doubling”. Also, the “Effect on α-tocopherol status” value with tocopherol ω-hydroxylase (mice fed δ-tocopherol with or without 1) is reported as “no evidence that α-tocopherol status was affected”. In addition, the “Effect on testosterone-6-hydroxylase” value on CYP3A4 is listed as “inhibited”. Moreover, in the series on HepG2 cells, the “Effect on total cell protein” value is recorded as “no effect” and the Morphology of monolayers entry is on record as “normal”. Moreover, the “Inhibition of γ-tocopherol metabolism” value in series [1] is “complete inhibition”.
